Measurements reported in ChEMBL document CHEMBL3046176, “Synthesis, crystal structure, and biological activities of 2-cyanoacrylates containing furan or tetrahydrofuran moieties” (2007).

Key:
Type in all cases: functional
Fusarium graminearum = assay: Antifungal activity against Fusarium graminearum assessed as inhibition of mycelium growth at 50 mg/L at 26 degC measured after 72 hr
Method in brief: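 Mycelium growth test on agar plates: 1 mL test solution (50 mg/L) mixed with 9 mL agar medium; sterile water in place of test solution for controls. 4 mm inocula cut from margins of actively growing colonies, placed at plate centre, incubated at 26 °C; mycelium diameter measured over 72 h. Inhibition % from mean hyphal diameter against control. Triplicate.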

Digitaria sanguinalis [1] = assay: Herbicidal activity against hairy crabgrass Digitaria sanguinalis (hairy crabgrass) assessed as herbicidal damage at 1.5 kg/ha measured after postemergence treatment; conditions: post-emergence
Method in brief: (§1)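 Seeds were sown in 6 cm boxes of artificial mixed soil, covered with plastic film until emergence, and grown in a greenhouse. Sprays were applied right after sowing (preemergence) or after the first true leaf expanded (postemergence). Controls received the same amount of water/DMF/Tween 20. Above-ground fresh weight was taken 10 days after treatment, in triplicate, as % damage versus control.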

Amaranthus retroflexus [2] = assay: Herbicidal activity against Amaranthus retroflexus assessed as herbicidal damage at 1.5 kg/ha measured after preemergence treatment; conditions: pre-emergence; method in brief: as §1
Digitaria sanguinalis [3] = assay: Herbicidal activity against hairy crabgrass Digitaria sanguinalis (hairy crabgrass) assessed as herbicidal damage at 1.5 kg/ha measured after preemergence treatment; conditions: pre-emergence; method in brief: as §1
Amaranthus retroflexus [4] = assay: Herbicidal activity against Amaranthus retroflexus assessed as herbicidal damage at 1.5 kg/ha measured after postemergence treatment; conditions: post-emergence; method in brief: as §1
Medicago sativa [5] = assay: Herbicidal activity against Medicago sativa (alfalfa) assessed as herbicidal damage at 1.5 kg/ha measured after postemergence treatment; conditions: post-emergence; method in brief: as §1
Tobacco mosaic virus = assay: Antiviral activity against Tobacco mosaic virus (TMV) inoculated in fresh tobacco leaf at 100 mg/L by half-leaf method
Method in brief: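 Half-leaf method on tobacco leaves at the 5-6 growth stage. Leaves were inoculated with TMV by juice-leaf rubbing at 5.88 × 10-2 µg/mL and cut along the main vein. One half was immersed in test solution and the other in double distilled water for 20 min, then cultured at 25 °C for 72 h, in triplicate. Inhibition = 100(CK − A)/CK, from average lesion counts.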

Mycosphaerella arachidis = assay: Antifungal activity against Mycosphaerella arachidis assessed as inhibition of mycelium growth at 50 mg/L at 26 degC measured after 72 hr
Method in brief: (§2)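 Mycelium growth assay on agar. 1 mL test solution (50 mg/L) was poured into a 9 cm plate with 9 mL agar medium. Controls used sterile water in its place. A 4 mm plug from the margin of an actively growing colony was placed in the centre and incubated at 26 °C. Hyphal diameter was measured over 72 h, in triplicate. Inhibition % = (control diameter − treated diameter)/control diameter.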

[6] = system: Botryosphaeria berengeriana; assay: Antifungal activity against Botryosphaeria berengeriana assessed as inhibition of mycelium growth at 50 mg/L at 26 degC measured after 72 hr; method in brief: as §2
Cucumis sativus = assay: Plant growth regulatory activity in Cucumis sativus (cucumber) seed assessed as number of root at 10 mg/L at 26 degC measured after 5 days
Method in brief: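 Cucumber seeds were incubated at 26 °C in the dark for 72 h, then 10 cotyledons were excised and treated. Incubation continued at 26 °C in the dark for 5 days. Roots were counted, with water-only controls, in triplicate.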

Alternaria solani = assay: Antifungal activity against Alternaria solani assessed as inhibition of mycelium growth at 50 mg/L at 26 degC measured after 72 hr; method in brief: as §2
Brassica napus [7] = assay: Herbicidal activity against rape Brassica napus (oilseed rape) assessed as herbicidal damage at 1.5 kg/ha measured after postemergence treatment; conditions: post-emergence; method in brief: as §1
Cladosporium cucumerinum = assay: Antifungal activity against Cladosporium cucumerinum assessed as inhibition of mycelium growth at 50 mg/L at 26 degC measured after 72 hr; method in brief: as §2
Brassica napus [8] = assay: Herbicidal activity against rape Brassica napus (oilseed rape) assessed as herbicidal damage at 1.5 kg/ha measured after preemergence treatment; conditions: pre-emergence; method in brief: as §1
Medicago sativa [9] = assay: Herbicidal activity against Medicago sativa (alfalfa) assessed as herbicidal damage at 1.5 kg/ha measured after preemergence treatment; conditions: pre-emergence; method in brief: as §1

CCOCCOC(=O)/C(C#N)=C(\NCC1CCCO1)C(C)C (stereo not given)
inhibition at 50 µg/mL (Fusarium graminearum): 33.3%
inhibition at 1500 g/ha (Digitaria sanguinalis [1]): 100%
inhibition at 1500 g/ha (Amaranthus retroflexus [2]): 3.2%
inhibition at 1500 g/ha (Digitaria sanguinalis [3]): 40%
inhibition at 1500 g/ha (Amaranthus retroflexus [4]): 100%
inhibition at 1500 g/ha (Medicago sativa [5]): 60.5%
Activity (Tobacco mosaic virus): 7.2%
inhibition at 50 µg/mL (Mycosphaerella arachidis): 28.6%
inhibition at 50 µg/mL [6]: 18.2%
Activity (Cucumis sativus): 32.5%
inhibition at 50 µg/mL (Alternaria solani): 14.3%
inhibition at 1500 g/ha (Brassica napus [7]): 97.2%
inhibition at 50 µg/mL (Cladosporium cucumerinum): 0%
inhibition at 1500 g/ha (Brassica napus [8]): 80%
inhibition at 1500 g/ha (Medicago sativa [9]): 20.3%

CCOCCOC(=O)/C(C#N)=C(/C)NCC1CCCO1 (stereo not given)
inhibition at 50 µg/mL (Fusarium graminearum): 10%
inhibition at 1500 g/ha (Digitaria sanguinalis [1]): 7.1%
inhibition at 1500 g/ha (Amaranthus retroflexus [2]): 0%
inhibition at 1500 g/ha (Digitaria sanguinalis [3]): 5.7%
inhibition at 1500 g/ha (Amaranthus retroflexus [4]): 36.4%
inhibition at 1500 g/ha (Medicago sativa [5]): 28.7%
Activity (Tobacco mosaic virus): 7.5%
inhibition at 50 µg/mL (Mycosphaerella arachidis): 44.6%
inhibition at 50 µg/mL [6]: 9.1%
Activity (Cucumis sativus): -6.6%
inhibition at 50 µg/mL (Alternaria solani): 0%
inhibition at 1500 g/ha (Brassica napus [7]): 57.9%
inhibition at 50 µg/mL (Cladosporium cucumerinum): 13.2%
inhibition at 1500 g/ha (Brassica napus [8]): 8.5%
inhibition at 1500 g/ha (Medicago sativa [9]): 11.3%

CCOCCOC(=O)/C(C#N)=C(/CC)NCC1CCCO1 (stereo not given)
inhibition at 50 µg/mL (Fusarium graminearum): 20%
inhibition at 1500 g/ha (Digitaria sanguinalis [1]): 0%
inhibition at 1500 g/ha (Amaranthus retroflexus [2]): 8.4%
inhibition at 1500 g/ha (Digitaria sanguinalis [3]): 0%
inhibition at 1500 g/ha (Amaranthus retroflexus [4]): 46.1%
inhibition at 1500 g/ha (Medicago sativa [5]): 22.2%
Activity (Tobacco mosaic virus): 13.2%
inhibition at 50 µg/mL (Mycosphaerella arachidis): 37.5%
inhibition at 50 µg/mL [6]: 22.7%
Activity (Cucumis sativus): 2.4%
inhibition at 50 µg/mL (Alternaria solani): 10.7%
inhibition at 1500 g/ha (Brassica napus [7]): 63.7%
inhibition at 50 µg/mL (Cladosporium cucumerinum): 15.8%
inhibition at 1500 g/ha (Brassica napus [8]): 7.4%
inhibition at 1500 g/ha (Medicago sativa [9]): 3%

CCC/C(NCC1CCCO1)=C(\C#N)C(=O)OCCOCC (stereo not given)
inhibition at 50 µg/mL (Fusarium graminearum): 23.3%
inhibition at 1500 g/ha (Digitaria sanguinalis [1]): 0%
inhibition at 1500 g/ha (Amaranthus retroflexus [2]): 0%
inhibition at 1500 g/ha (Digitaria sanguinalis [3]): 0%
inhibition at 1500 g/ha (Amaranthus retroflexus [4]): 16.4%
inhibition at 1500 g/ha (Medicago sativa [5]): 19.2%
Activity (Tobacco mosaic virus): 0%
inhibition at 50 µg/mL (Mycosphaerella arachidis): 32.1%
inhibition at 50 µg/mL [6]: 4.5%
Activity (Cucumis sativus): 8.4%
inhibition at 50 µg/mL (Alternaria solani): 0%
inhibition at 1500 g/ha (Brassica napus [7]): 36.3%
inhibition at 50 µg/mL (Cladosporium cucumerinum): 10.5%
inhibition at 1500 g/ha (Brassica napus [8]): 0%
inhibition at 1500 g/ha (Medicago sativa [9]): 15%

CCOCCOC(=O)/C(C#N)=C(/CC)NCc1ccco1
inhibition at 50 µg/mL (Fusarium graminearum): 20%
inhibition at 1500 g/ha (Digitaria sanguinalis [1]): 27.3%
inhibition at 1500 g/ha (Amaranthus retroflexus [2]): 9.5%
inhibition at 1500 g/ha (Digitaria sanguinalis [3]): 12.1%
inhibition at 1500 g/ha (Amaranthus retroflexus [4]): 22.6%
inhibition at 1500 g/ha (Medicago sativa [5]): 35.9%
Activity (Tobacco mosaic virus): 13.3%
inhibition at 50 µg/mL (Mycosphaerella arachidis): 35.7%
inhibition at 50 µg/mL [6]: 27.3%
Activity (Cucumis sativus): 11.4%
inhibition at 50 µg/mL (Alternaria solani): 0%
inhibition at 1500 g/ha (Brassica napus [7]): 47.9%
inhibition at 50 µg/mL (Cladosporium cucumerinum): 21.1%
inhibition at 1500 g/ha (Brassica napus [8]): 16.3%
inhibition at 1500 g/ha (Medicago sativa [9]): 0%

CCOCCOC(=O)/C(C#N)=C(\NCc1ccco1)C(C)C
inhibition at 50 µg/mL (Fusarium graminearum): 23.3%
inhibition at 1500 g/ha (Digitaria sanguinalis [1]): 0%
inhibition at 1500 g/ha (Amaranthus retroflexus [2]): 6.3%
inhibition at 1500 g/ha (Digitaria sanguinalis [3]): 37.8%
inhibition at 1500 g/ha (Amaranthus retroflexus [4]): 41.9%
inhibition at 1500 g/ha (Medicago sativa [5]): 26.3%
Activity (Tobacco mosaic virus): 0%
inhibition at 50 µg/mL (Mycosphaerella arachidis): 37.5%
inhibition at 50 µg/mL [6]: 22.7%
Activity (Cucumis sativus): 2.4%
inhibition at 50 µg/mL (Alternaria solani): 17.9%
inhibition at 1500 g/ha (Brassica napus [7]): 56.3%
inhibition at 50 µg/mL (Cladosporium cucumerinum): 13.2%
inhibition at 1500 g/ha (Brassica napus [8]): 3.3%
inhibition at 1500 g/ha (Medicago sativa [9]): 4.5%
